The source of these data is ChEMBL document CHEMBL4732250, “Investigations on substituted (2-aminothiazol-5-yl)(imidazo[1,2-a]pyridin-3-yl)methanones for the treatment of Alzheimer's disease” (Bioorg Med Chem, 2021).

The source made the active and inactive calls. The calls are words filed in the database; no cut-off is given here.

Data set [1] is described as follows: Toxicity in AlCl3-induced Sprague-Dawley rat assessed as stomach lesion index at 5 mg/kg, po after 28 days by H and E staining based microscopic method. It counts as organism-based. To be noted: in vivo, 672 h, time 28 day. Put shortly:
(§1)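 Gastrointestinal damage in AlCl3-model rats, 28 days of oral dosing. Stomach and intestines were washed in cold PBS 0.01 M pH 7.4 and fixed 24 h in 10% neutral buffered formalin. After a 70% ethanol wash, haemorrhagic damage was measured by digital vernier caliper for the lesion index. HE-stained sections examined microscopically.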

Data set [2] in a line: Toxicity in AlCl3-induced Sprague-Dawley rat assessed as reduction in HGB level at 5 mg/kg, po after 28 days by automated haematology analyser. To be noted: in vivo, 672 h, time 28 day. It counts as organism-based. The essentials: (§2)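 On day 29 of the AlCl3 model (28 days of oral dosing), blood was drawn from the retro-orbital sinus under isoflurane into heparinized tubes. Haemoglobin and haematocrit were measured on a haematology analyser.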

The nature of data set [3]: Toxicity in AlCl3-induced Sprague-Dawley rat assessed as reduction in HCT level at 5 mg/kg, po after 28 days by automated haematology analyser. It counts as organism-based. To be noted: in vivo, 672 h, time 28 day. Put shortly: as §2
Data set [4] is described as follows: Toxicity in AlCl3-induced Sprague-Dawley rat assessed as reduction in serum albumin level at 5 mg/kg, po after 28 days by automated analyser. To be noted: in vivo, 672 h, time 28 day. It counts as organism-based. Put shortly: (§3)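 Under isoflurane, retro-orbital blood was collected into non-heparinized tubes after the 28-day AlCl3 model with oral dosing. Serum % albumin and total protein were measured on an automated clinical chemistry analyser.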

Data set [5] can be described thus: Toxicity in AlCl3-induced Sprague-Dawley rat assessed as reduction in total protein level at 5 mg/kg, po after 28 days by automated analyser. It counts as organism-based. To be noted: in vivo, 672 h, time 28 day. The essentials: as §3
The test system of data set [6] is Rattus norvegicus. Nature of the data set: Antialzheimer activity against AlCl3-induced Sprague-Dawley rat assessed as reduction in hippocampal neuronal degeneration at 5 mg/kg, po after 28 days by H and E staining based microscopic method. It counts as functional, organism-based. To be noted: time 28.0 day. Put shortly:
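Hippocampal neuronal degeneration. After 28 days of oral dosing in 0.2% agar with daily AlCl3 4.2 mg/kg i.p., brain sections were HE-stained and hippocampal regions examined at 100X.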

A short description of data set [7]: Toxicity in AlCl3-induced Sprague-Dawley rat assessed as intestine lesion index at 5 mg/kg, po after 28 days by H and E staining based microscopic method. It counts as organism-based. To be noted: in vivo, 672 h, time 28 day. The essentials: as §1
Data set [8] relates to Rattus norvegicus. Nature of the data set: Antiinflammatory activity in Sprague-Dawley rat acute model of carrageenan-induced paw edema assessed as inhibition of rat paw edema at 50 mg/kg, po pre treated for 1 hr followed by carrageenan-stimulation and measured after 3 hrs by plethysmometeric method relative to control. It counts as functional. To be noted: time 4 hrs. The essentials: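 SD rats of either sex, 150–200 g, n = 6, dosed orally in 0.2% agar suspension. After 1 h, 0.1 mL 1% carrageenan in saline injected into the left hind sub-plantar paw. Paw volume measured by mercury plethysmometer before and 3 h after injection. % edema inhibition calculated. Mean ± SEM.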
For orientation: In the carrageenan paw model, swelling and tenderness develop within hours.

For data set [9], the system named is Rattus norvegicus. Nature of the data set: Antiinflammatory activity in Sprague-Dawley rat chronic model of formalin-induced paw edema assessed as inhibition of rat paw edema at 50 mg/kg, po pre treated for 1 hr followed by formalin-stimulation and measured after 1 day by plethysmometeric method relative to control. To be noted: 24 h. It counts as functional. The essentials: (§4)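 Chronic paw edema. Oral pre-dose in 0.2% agar; after 1 h, 0.1 mL 2% formalin in saline injected into the left hind sub-plantar paw, repeated on 5 consecutive days. Paw volume by plethysmometer. % inhibition of edema size relative to disease control, days 1–5. n = 6, mean ± SEM, one-way ANOVA with Tukey's test.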

The subject of data set [10] is Rattus norvegicus. Nature of the data set: Antiinflammatory activity in Sprague-Dawley rat chronic model of formalin-induced paw edema assessed as inhibition of rat paw edema at 50 mg/kg, po pre treated for 1 hr followed by formalin-stimulation and measured after 2 days by plethysmometeric method relative to control. To be noted: 48 h, time 2 day. It counts as functional. Put shortly: as §4

Data set [11] has as its system Rattus norvegicus. Nature of the data set: Antiinflammatory activity in Sprague-Dawley rat chronic model of formalin-induced paw edema assessed as inhibition of rat paw edema at 50 mg/kg, po pre treated for 1 hr followed by formalin-stimulation and measured after 3 days by plethysmometeric method relative to control. It counts as functional. To be noted: 72 h, time 3 day. Put shortly:
as §4

The test system of data set [12] is Rattus norvegicus. Nature of the data set: Antiinflammatory activity in Sprague-Dawley rat chronic model of formalin-induced paw edema assessed as inhibition of rat paw edema at 50 mg/kg, po pre treated for 1 hr followed by formalin-stimulation and measured after 4 days by plethysmometeric method relative to control. To be noted: 96 h, time 4 day. It counts as functional. The essentials: as §4

Data set [13] relates to Rattus norvegicus. Nature of the data set: Antiinflammatory activity in Sprague-Dawley rat chronic model of formalin-induced paw edema assessed as inhibition of rat paw edema at 50 mg/kg, po pre treated for 1 hr followed by formalin-stimulation and measured after 5 day by plethysmometeric method relative to control. To be noted: 120 h. It counts as functional. Put shortly: as §4

The test system of data set [14] is Rattus norvegicus. Nature of the data set: Antiinflammatory activity in Sprague-Dawley rat chronic model of formalin-induced paw edema assessed as inhibition of rat paw edema at 40 mg/kg, po pre treated for 1 hr followed by formalin-stimulation and measured after 1 day by plethysmometeric method relative to control. It counts as functional. To be noted: 24 h. The essentials: as §4

Data set [15] relates to Rattus norvegicus. Nature of the data set: Antiinflammatory activity in Sprague-Dawley rat chronic model of formalin-induced paw edema assessed as inhibition of rat paw edema at 40 mg/kg, po pre treated for 1 hr followed by formalin-stimulation and measured after 2 days by plethysmometeric method relative to control. It counts as functional. To be noted: 48 h, time 2 day. Put shortly:
as §4

Data set [16] has as its system Rattus norvegicus. Nature of the data set: Antiinflammatory activity in Sprague-Dawley rat chronic model of formalin-induced paw edema assessed as inhibition of rat paw edema at 40 mg/kg, po pre treated for 1 hr followed by formalin-stimulation and measured after 3 days by plethysmometeric method relative to control. It counts as functional. To be noted: 72 h, time 3 day. The essentials:
as §4

In data set [17] the test system is Rattus norvegicus. Nature of the data set: Antiinflammatory activity in Sprague-Dawley rat chronic model of formalin-induced paw edema assessed as inhibition of rat paw edema at 40 mg/kg, po pre treated for 1 hr followed by formalin-stimulation and measured after 4 days by plethysmometeric method relative to control. It counts as functional. To be noted: 96 h, time 4 day. The essentials: as §4

Data set [18] has as its system Rattus norvegicus. Nature of the data set: Antiinflammatory activity in Sprague-Dawley rat chronic model of formalin-induced paw edema assessed as inhibition of rat paw edema at 40 mg/kg, po pre treated for 1 hr followed by formalin-stimulation and measured after 5 days by plethysmometeric method relative to control. It counts as functional. To be noted: 120 h, time 5 day. The essentials:
as §4

With `Cc1cnc(NC(=O)C2=C(O)c3ccccc3S(=O)(=O)N2C)s1` [MELOXICAM], the Activity_index in data set [1] stood at 12.19 mm; in data set [7], 29.15 mm. Besides, the Activity entry in [2] was “Toxic”; in [3], “Toxic”; in data set [4], “Non-Toxic”; in data set [5], “Toxic”. For the same molecule, the result in the data set on Rattus norvegicus [6] was Active.

As a reminder, the inhibition in vivo is the drop in the measured response relative to a control, in per cent. As to `Cc1ccc2ncc(C(=O)c3sc(N)nc3N(C)C)n2c1`, the inhibition in vivo at 50 mg/kg with Rattus norvegicus [8] stood at 23%.

On to `CN(C)c1nc(N)sc1C(=O)c1cnc2ccccn12`, for which the inhibition in vivo at 50 mg/kg with Rattus norvegicus [8] was determined as 32%.

With `Cc1cccn2c(C(=O)c3sc(N)nc3N(C)C)cnc12`, the inhibition in vivo at 50 mg/kg in the data set on Rattus norvegicus [8] was 81%; in the data set with Rattus norvegicus [9], 55%; with Rattus norvegicus [10], 56%; with Rattus norvegicus [11], 56%; with Rattus norvegicus [12], 54%; in the data set on Rattus norvegicus [13], 54%.

`Cc1ccc2ncc(C(=O)c3sc(N)nc3C)n2c1`: the inhibition in vivo at 50 mg/kg in the data set on Rattus norvegicus [8] is 33%.

For `Cc1nc(N)sc1C(=O)c1cnc2c(C)cccn12`, in the data set with Rattus norvegicus [8], the inhibition in vivo at 50 mg/kg amounted to 45%.

For the molecule `Cc1ccc2ncc(C(=O)c3cnc(N)s3)n2c1`, the inhibition in vivo at 50 mg/kg with Rattus norvegicus [8] came out at 53%.

Consider `Cc1cccn2c(C(=O)c3sc(N)nc3-c3ccccc3)cnc12`, for which the inhibition in vivo at 50 mg/kg in the data set on Rattus norvegicus [8] was determined as 20%.

Turning to `Cc1ccc(-c2cc(C(F)(F)F)nn2-c2ccc(S(N)(=O)=O)cc2)cc1` [CELECOXIB], the inhibition in vivo at 40 mg/kg in the data set with Rattus norvegicus [14] is 67%; with Rattus norvegicus [15], 74%; in the data set on Rattus norvegicus [16], 70%; in the data set on Rattus norvegicus [17], 70%; in the data set with Rattus norvegicus [18] it was 68%.

On to `Cc1cccn2c(C(=O)c3cnc(N)s3)cnc12`, for which the inhibition in vivo at 50 mg/kg with Rattus norvegicus [8] was determined as 31%.
